# From ChEMBL document CHEMBL3244123, “Isoquinolines. 5. Synthesis and antiarrhythmic activity of benzylisoquinoline derivatives” (J Med Chem, 1977)
# The source made the active and inactive calls. The calls are words filed in the database; no cut-off is given here.
# How the values were obtained:
# Mus musculus [1] = test: Antiarrhythmic activity in Swiss albino mouse assessed as protection against chloroform-induced ventricular fibrillation at 100 mg/kg, sc administered 20 mins prior to challenge; format: functional, organism-based; parameters: dose 100 mg/kg; conditions: Heart
# In short: (§1)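 Female Swiss albino mice, groups of ten, received drug in 0.9% saline sc at 100 mg/kg; dose raised to 200 mg/kg when neither protection nor toxicity appeared. After 20 min, mice were exposed to chloroform vapour. Absence of ventricular fibrillation counted as protection, reported as number protected of ten.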
# Mus musculus [2] = test: Toxicity in Swiss albino mouse assessed as ataxia at 100 mg/kg, sc measured up to 20 mins; format: organism-based; parameters: dose 100 mg/kg, route subcutaneous; conditions: in vivo
# In short: (§2)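 Female Swiss albino mice, ten per dose, were given drug in 0.9% saline sc and watched for 20 min before chloroform challenge. Ataxia, convulsions, loss of righting reflex and death were each reported as number of animals affected of ten.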
# Mus musculus [3] = test: Toxicity in Swiss albino mouse assessed as convulsions at 100 mg/kg, sc measured up to 20 mins; format: organism-based; parameters: dose 100 mg/kg, route subcutaneous; conditions: in vivo; in short: as §2
# Mus musculus [4] = test: Toxicity in Swiss albino mouse assessed as loss of righting reflex at 100 mg/kg, sc measured up to 20 mins; format: organism-based; parameters: dose 100 mg/kg, route subcutaneous; conditions: in vivo; in short: as §2
# Mus musculus [5] = test: Toxicity in Swiss albino mouse assessed as mortality at 100 mg/kg, sc measured up to 20 mins; format: organism-based; parameters: dose 100 mg/kg, route subcutaneous; conditions: in vivo; in short: as §2
# Mus musculus [6] = test: Toxicity in Swiss albino mouse assessed as ataxia at 200 mg/kg, sc measured up to 20 mins; format: organism-based; parameters: dose 200 mg/kg, route subcutaneous; conditions: in vivo; in short: as §2
# Mus musculus [7] = test: Toxicity in Swiss albino mouse assessed as convulsions at 200 mg/kg, sc measured up to 20 mins; format: organism-based; parameters: dose 200 mg/kg, route subcutaneous; conditions: in vivo; in short: as §2
# Mus musculus [8] = test: Toxicity in Swiss albino mouse assessed as loss of righting reflex at 200 mg/kg, sc measured up to 20 mins; format: organism-based; parameters: dose 200 mg/kg, route subcutaneous; conditions: in vivo; in short: as §2
# Mus musculus [9] = test: Toxicity in Swiss albino mouse assessed as mortality at 200 mg/kg, sc measured up to 20 mins; format: organism-based; parameters: dose 200 mg/kg, route subcutaneous; conditions: in vivo; in short: as §2
# Mus musculus [10] = test: Antiarrhythmic activity in Swiss albino mouse assessed as protection against chloroform-induced ventricular fibrillation at 47 mg/kg, sc administered 20 mins prior to challenge; format: functional, organism-based; parameters: dose 47 mg/kg; conditions: Heart
# In short: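 Female Swiss albino mice, ten per dose, received drug in 0.9% saline sc at one of three log-spaced doses. After 20 min, mice were exposed to chloroform vapour. Mice without ventricular fibrillation were scored protected, reported as number protected of ten.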
# Mus musculus [11] = test: Toxicity in Swiss albino mouse assessed as ataxia at 47 mg/kg, sc measured up to 20 mins; format: organism-based; parameters: dose 47 mg/kg, route subcutaneous; conditions: in vivo; in short: as §2
# Mus musculus [12] = test: Toxicity in Swiss albino mouse assessed as loss of righting reflex at 47 mg/kg, sc measured up to 20 mins; format: organism-based; parameters: dose 47 mg/kg, route subcutaneous; conditions: in vivo; in short: as §2
# Mus musculus [13] = test: Antiarrhythmic activity in sc dosed Swiss albino mouse assessed as protection against chloroform-induced ventricular fibrillation compound administered 20 mins prior to challenge; format: functional; conditions: Heart
# In short: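 Female Swiss albino mice, ten per dose, given drug sc in 0.9% saline; screen at 100 mg/kg (raised to 200 mg/kg if neither protection nor toxicity), observed 20 min for toxicity, then exposed to chloroform vapour; absence of ventricular fibrillation counted as protection. Full tests used three log-spaced doses; ED50 with 95% Fieller limits by Berkson minimum logit χ² analysis.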
# Mus musculus [14] = test: Toxicity in Swiss albino mouse assessed as ataxia at 138 mg/kg, sc measured up to 20 mins; format: organism-based; parameters: dose 138 mg/kg, route subcutaneous; conditions: in vivo; in short: as §2
# Mus musculus [15] = test: Toxicity in Swiss albino mouse assessed as convulsions at 138 mg/kg, sc measured up to 20 mins; format: organism-based; parameters: dose 138 mg/kg, route subcutaneous; conditions: in vivo; in short: as §2
# Mus musculus [16] = test: Toxicity in Swiss albino mouse assessed as loss of righting reflex at 138 mg/kg, sc measured up to 20 mins; format: organism-based; parameters: dose 138 mg/kg, route subcutaneous; conditions: in vivo; in short: as §2
# Mus musculus [17] = test: Toxicity in Swiss albino mouse assessed as mortality at 138 mg/kg, sc measured up to 20 mins; format: organism-based; parameters: dose 138 mg/kg, route subcutaneous; conditions: in vivo; in short: as §2
# Mus musculus [18] = test: Antiarrhythmic activity in Swiss albino mouse assessed as protection against chloroform-induced ventricular fibrillation at 200 mg/kg, sc administered 20 mins prior to challenge; format: functional, organism-based; parameters: dose 200 mg/kg; conditions: Heart; in short: as §1
# Canis familiaris [19] = test: Antiarrhythmic activity in beagle dog myocardial infarction model assessed as ventricular ectopic beats at 0.5 mg/kg/min, iv administered as infusion (reference value: 84 to 98 %); format: functional, Canis lupus familiaris, Heart
# In short: (§3)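 Drug infused iv via a fore limb vein at 0.5 mg/kg/min (as base, in 0.9% saline, pH 6–7) until clearing (ventricular ectopic activity ≤5% for a consecutive 5 min); EKG and vital signs monitored during and after infusion.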
# Canis familiaris [20] = test: Antiarrhythmic activity in beagle dog myocardial infarction model assessed as concentration required for reduction in ventricular ectopic activity to 5% or less for a consecutive 5 min compound administered iv as infusion; format: functional, Canis lupus familiaris, Heart; in short: as §3
# Canis familiaris [21] = test: Antiarrhythmic activity in beagle dog myocardial infarction model assessed as mean arterial blood pressure at 0.5 mg/kg/min, iv administered as infusion (reference value: 80 to 115 mmHg)
# Canis familiaris [22] = test: Antiarrhythmic activity in beagle dog myocardial infarction model assessed as ventricular rate at 0.5 mg/kg/min, iv administered as infusion (reference value: 126 to 221 bpm); format: functional, Canis lupus familiaris, Heart; in short: as §3
# Canis familiaris [23] = test: Toxicity in beagle dog myocardial infarction model assessed as head tremors compound administered iv as infusion; format: organism-based, Canis lupus familiaris; conditions: in vivo; in short: as §3
# Canis familiaris [24] = test: Toxicity in beagle dog myocardial infarction model assessed as convulsions compound administered iv as infusion; format: organism-based, Canis lupus familiaris; conditions: in vivo; in short: as §3
Structure (SMILES),Activity (Mus musculus [2]),Activity (Mus musculus [3]),Activity (Mus musculus [4]),Activity (Mus musculus [5]),further results
CCN(CC)CC(=O)Nc1cc(OC)c(OC)cc1C.Cl,Non-toxic,Non-toxic,Non-toxic,Non-toxic,Activity (Mus musculus [1]): inactive; Activity (Mus musculus [6]): Non-toxic; Activity (Mus musculus [7]): Non-toxic; Activity (Mus musculus [8]): Non-toxic; Activity (Mus musculus [9]): Non-toxic
COc1ccc(CC2c3cc(OC)c(OC)cc3CCN2C)cc1OC (racemic) [LAUDANOSINE],Toxic,Toxic,Non-toxic,Toxic,Activity (Mus musculus [1]): inactive; Activity (Mus musculus [10]): inactive; Activity (Mus musculus [11]): Non-toxic; Activity (Mus musculus [12]): Non-toxic
CCN(CC)CC(=O)Nc1c(C)cccc1C [LIDOCAINE],Toxic,Toxic,Toxic,Non-toxic,Activity (Mus musculus [1]): Active
CCNCC(=O)Nc1cc(OC)c(OC)cc1Cc1nccc2cc(OC)c(OC)cc12,–,Non-toxic,Non-toxic,Non-toxic,–
CCN(CC)CC(=O)Nc1cc(OC)ccc1C.Cl,–,–,–,–,Activity (Mus musculus [6]): Non-toxic; Activity (Mus musculus [7]): Non-toxic; Activity (Mus musculus [8]): Non-toxic; Activity (Mus musculus [9]): Non-toxic
COc1ccc(Cc2nccc3cc(OC)c(OC)cc23)cc1OC [PAPAVERINE],–,Non-toxic,Non-toxic,Non-toxic,–
CCN(CC)CC(=O)Nc1cc(OC)c(OC)cc1Cc1nccc2cc(OC)c(OC)cc12,Non-toxic,Non-toxic,Non-toxic,Non-toxic,–
CCN(CC)CC(=O)Nc1c(CC2c3ccccc3CCN2C)ccc(OC)c1OC.Cl (centres undefined),–,–,–,–,ED50 (Mus musculus [13]): 147 mg/kg; Activity (Mus musculus [14]): Non-toxic; Activity (Mus musculus [15]): Non-toxic; Activity (Mus musculus [16]): Non-toxic; Activity (Mus musculus [17]): Non-toxic
COc1ccc(Cc2nccc3ccccc23)c(NC(=O)C(C)N)c1OC (centres undefined),Non-toxic,Non-toxic,Non-toxic,Non-toxic,–
COc1ccc(Cc2nccc3ccccc23)c(NC(=O)CN)c1OC,Non-toxic,Non-toxic,Non-toxic,Non-toxic,–
CCN(CC)CC(=O)Nc1cc(OC)ccc1Cc1nccc2ccccc12,Non-toxic,Non-toxic,Non-toxic,Non-toxic,Activity (Mus musculus [1]): inactive; Activity (Mus musculus [18]): inactive; Activity (Mus musculus [6]): Non-toxic; Activity (Mus musculus [7]): Non-toxic; Activity (Mus musculus [8]): Non-toxic; Activity (Mus musculus [9]): Non-toxic
CCNCC(=O)Nc1c(Cc2nccc3ccccc23)ccc(OC)c1OC,Non-toxic,Non-toxic,Non-toxic,Non-toxic,Activity (Canis familiaris [19]): 0%; Activity (Canis familiaris [20]): 10 mg/kg; Activity (Canis familiaris [21]): 85%
CCN(CC)CC(=O)Nc1cc(OC)c(OC)cc1Cc1nccc2ccccc12,–,Non-toxic,Non-toxic,Non-toxic,–
CCN(CC)CC(=O)Nc1c(Cc2nccc3ccccc23)ccc(OC)c1OC,Non-toxic,Non-toxic,Non-toxic,Non-toxic,Activity (Canis familiaris [19]): 0%; Activity (Canis familiaris [22]): 135%; Activity (Canis familiaris [20]): 46.5 mg/kg; Activity (Canis familiaris [23]): 6.25 mg/kg; Activity (Canis familiaris [24]): 15.75 mg/kg; Activity (Canis familiaris [21]): 90%
